PMC6634314 (Cell chemical biology, 2019)

Columns and labels:
PTK2 = assay: MIB washout assay; assay type: binding, Human
MARK2 = assay: MIB washout assay; assay type: binding, Human; conditions: H23 cells, 1 μM 4h, MIB pulldown ratio SM1-71/SM1-71-R
MAP2K1 = MAP2K1 (Homo sapiens, UniProt Q02750); assay: mass shift assay; assay type: binding; conditions: incubated 4 and 24h
In short: (§1)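 Kinase protein at 0.12 mM in 10 mM HEPES pH 7.5, 500 mM NaCl, incubated with 0.2 mM test compound at 4°C for 4 h and 24 h. Samples were diluted in 0.1% formic acid and desalted on a C3 pre-column. ESI-TOF was run in positive mode at 120 V, and intact mass was obtained by deconvolution to detect the adduct.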

EPHA2 = assay: MIB washout assay; assay type: binding, Human; conditions: H23 cells, 1 μM 4h, MIB pulldown ratio SM1-71/SM1-71-R
MAP2K2 = MAP2K2 (Homo sapiens, UniProt P36507); assay: mass shift assay; assay type: binding; conditions: incubated 4 and 24h
Chain of MAP2K2 (P36507 whole entry, species assumed): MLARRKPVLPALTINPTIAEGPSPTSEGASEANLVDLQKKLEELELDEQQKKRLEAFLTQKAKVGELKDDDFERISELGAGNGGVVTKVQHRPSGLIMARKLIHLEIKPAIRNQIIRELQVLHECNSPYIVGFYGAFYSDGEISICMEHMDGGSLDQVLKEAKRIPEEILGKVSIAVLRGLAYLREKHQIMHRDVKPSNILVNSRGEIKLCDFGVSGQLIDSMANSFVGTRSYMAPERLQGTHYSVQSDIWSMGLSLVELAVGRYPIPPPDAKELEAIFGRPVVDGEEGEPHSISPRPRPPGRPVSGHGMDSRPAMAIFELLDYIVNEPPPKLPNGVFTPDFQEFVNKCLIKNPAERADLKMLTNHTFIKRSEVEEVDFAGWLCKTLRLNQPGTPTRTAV
In short: as §1

MAPK1 = assay: MIB washout assay; assay type: binding, Human; conditions: H23 cells, 1 μM 4h, MIB pulldown ratio SM1-71/SM1-71-R
FYN = assay: MIB washout assay; assay type: binding, Human; conditions: H23 cells, 1 μM 4h, MIB pulldown ratio SM1-71/SM1-71-R
Calu-6-KRAS^Q61K = assay: proliferation assay; assay type: cell-based, Human; conditions: Calu-6-KRAS^Q61K cells (Fig. S2)
In short: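 NSCLC lines were mycoplasma-tested and treated with various concentrations of test compound for 72 h. Cell viability was then measured by CellTiter-Glo luminescence.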

Chain of MAP2K1 (Q02750 whole entry, species assumed): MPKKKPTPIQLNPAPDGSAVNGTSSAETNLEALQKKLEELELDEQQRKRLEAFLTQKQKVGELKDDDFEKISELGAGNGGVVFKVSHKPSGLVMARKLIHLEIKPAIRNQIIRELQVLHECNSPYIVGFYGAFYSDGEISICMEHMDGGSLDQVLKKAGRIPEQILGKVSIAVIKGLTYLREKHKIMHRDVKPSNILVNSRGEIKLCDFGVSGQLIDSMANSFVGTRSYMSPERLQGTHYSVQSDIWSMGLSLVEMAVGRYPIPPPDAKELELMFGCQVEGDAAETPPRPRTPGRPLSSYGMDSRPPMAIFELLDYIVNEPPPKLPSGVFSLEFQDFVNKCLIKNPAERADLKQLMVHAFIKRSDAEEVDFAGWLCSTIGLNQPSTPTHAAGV

C=CC(=O)Nc1ccccc1Nc1nc(Nc2ccc(N3CCN(C)CC3)cc2)ncc1Cl [SM1-71]
BI-0h (PTK2; H23 cells, 1 μM 4h, 0h post-washout, MIB pulldown ratio SM1-71/SM1-71-R): 1.3
BI-6h (PTK2; H23 cells, 1 μM 4h, 6h post-washout, MIB pulldown ratio SM1-71/SM1-71-R): 1.12
Binding (PTK2; class from BI 0h and 6h): Strongly Reversible (BI0h,6h greater than 1 suggesting a strong preference for reversible mode of inhibition)
BI-0h (MARK2; 0h post-washout): 0.74
BI-6h (MARK2; 6h post-washout): 1.13
covalent adduct formation (mass shift) (MAP2K1): formed covalent adducts
BI-0h (EPHA2; 0h post-washout): 0.71
BI-6h (EPHA2; 6h post-washout): 0.49
covalent adduct formation (mass shift) (MAP2K2): formed covalent adducts
BI-0h (MAPK1; 0h post-washout): 0.19
BI-6h (MAPK1; 6h post-washout): 0.39
BI-0h (FYN; 0h post-washout): 0.81
BI-6h (FYN; 6h post-washout): 0.91
growth inhibitory effects (Calu-6-KRAS^Q61K): strong growth inhibitory effects
